Results as given in ChEMBL document CHEMBL1122921, “Stereoselective antitumor properties in the Lewis lung carcinoma model using bis(morpholinomethyl) derivatives of tricyclic bis(dioxopiperazines)” (1985).
Where “and” joins values, the source holds several entries; their conditions need not be identical. Equal entries are not always repeated.

Legend:
Mus musculus [1] = organism: Mus musculus; assay: Number of 50-day survivors Out of 8 mice; type: functional
Method in brief: (§1)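 Female BDF1 mice (19–21 g), 8–9 per group. Lewis lung carcinoma implanted on day 0 and the leg amputated on day 9. From day 9, 160 mg/kg ip q2d×4, given as a suspension or solution in 0.9% NaCl. Mice dying and those killed on day 50 were autopsied for body weight, lung weight, metastases (<2 or >2 mm) and metastasis incidence. Median survival and ILS were recorded, with ≥25% ILS taken as activity.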

Mus musculus [2] = organism: Mus musculus; assay: Percent increase in life span was measured in mice; type: functional
Method in brief: (§2)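 Female BDF1 mice (19–21 g), 10 per group. Lewis lung carcinoma, 10^5 cells in 0.05 mL, implanted in the right hind leg on day 0, and the leg amputated on day 10. Dosing was 160 mg/kg ip in 0.9% NaCl made daily, either from -1 h on day 0 q2d×5 (preamputation) or from day 11 q2d×4 (postamputation). Survivors were killed and autopsied on day 50, and values were averaged over all 10 mice. ILS ≥25% is taken as activity.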

Mus musculus [3] = organism: Mus musculus; assay: Compound was tested against autopsying on day 50th metastasis( <2 mm size.) in mice.; type: functional; method in brief: as §1
Mus musculus [4] = organism: Mus musculus; assay: Number of mice with metastasis Out of 8 mice; type: functional; method in brief: as §1
Mus musculus [5] = organism: Mus musculus; assay: Average body weight of mice was determined; type: functional; method in brief: as §1
Mus musculus [6] = organism: Mus musculus; assay: Compound was tested against autopsying on day 50th metastasis( >2 mm size.) in mice.; type: functional; method in brief: as §2
Mus musculus [7] = organism: Mus musculus; assay: Average lung weight of mice was determined; type: functional; method in brief: as §2
Mus musculus [8] = assay: Median survival time of 10 BDF1 mice was tested after administration of compound (Postamputation schedule 160 mg/kg)
Mus musculus [9] = organism: Mus musculus; assay: Number of 50-day survivors Out of 9 mice; type: functional; method in brief: as §1
Mus musculus [10] = organism: Mus musculus; assay: Compound was tested against autopsying on day 50th metastasis( <2 mm size) in mice; type: functional; method in brief: as §1
Mus musculus [11] = organism: Mus musculus; assay: Compound was tested against autopsying on day 50th metastasis( >2 mm size) in mice; type: functional
Method in brief: (§3)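 Female BDF1 mice (19–21 g), 10 per group, were implanted with 10^5 Lewis lung cells in the right hind leg on day 0, with leg amputation on day 10. Dosing was 160 mg/kg ip, either from −1 h on day 0 q2d×5 or from day 11 q2d×4, in saline prepared daily. Survivors were killed on day 50, and lung metastases were counted by size. Values are averages over 10 mice, dying and killed.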

Mus musculus [12] = organism: Mus musculus; assay: Number of mice with metastasis out of 9 mice tested; type: functional
Method in brief: (§4)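 Female BDF1 mice (19–21 g) were implanted with Lewis lung carcinoma on day 0 and amputated on day 9. Dosing was 160 mg/kg ip from day 9, q2d×4, as a suspension or solution in 0.9% NaCl. Dying mice and mice killed on day 50 were autopsied to count metastases (<2 mm, >2 mm) and mice bearing metastases.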

Mus musculus [13] = organism: Mus musculus; assay: Number of mice with metastasis Out of 9 mice; type: functional; method in brief: as §1
Mus musculus [14] = assay: Median survival time of 10 BDF1 mice was tested after administration of compound (Preamputation schedule 160 mg/kg); type: functional; method in brief: as §2
Mus musculus [15] = assay: Median survival time of 10 BDF1 mice was tested for compound (Postamputation schedule 160 mg/kg); type: functional; method in brief: as §2
Mus musculus [16] = organism: Mus musculus; assay: (§5) Percent of mice without metastasis.; type: functional
Mus musculus [17] = organism: Mus musculus; assay: Compound was tested against autopsying on day 50th metastasis( <1 mm size) in mice; type: functional; method in brief: as §3
Mus musculus [18] = organism: Mus musculus; assay: Average number of metastasis per mouse.; type: functional
Method in brief: (§6)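 Female BDF1 mice (19–21 g) implanted with Lewis lung carcinoma on day 0. The tumour-bearing leg was amputated on day 9 or 10. Dosing was 160 mg/kg ip q2d in 0.9% NaCl. Dying mice were autopsied, and survivors were killed and autopsied on day 50.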

Mus musculus [19] = organism: Mus musculus; assay: Average lung weight per mouse was determined; type: functional; method in brief: as §6
Mus musculus [20] = organism: Mus musculus; assay: Number of 50-day survivors out of 9 mice; type: functional; method in brief: as §1
Mus musculus [21] = organism: Mus musculus; assay: compound was tested against autopsying on day 50th metastasis( <[…] mm size.) in mice.; type: functional; method in brief: as §4
Mus musculus [22] = organism: Mus musculus; assay: compound was tested against autopsying on day 50th metastasis( >2 mm size.) in mice.; type: functional; method in brief: as §3
Mus musculus [23] = organism: Mus musculus; assay: Number of 50-day survivors Out of 10 mice; type: functional; method in brief: as §2
Mus musculus [24] = organism: Mus musculus; assay: Number of 50-day survivors out of 10 mice; 2 mice died out of 6 with one metastasis each (5mm i.d.); type: functional
Mus musculus [25] = organism: Mus musculus; assay: Compound was tested against autopsying on day 50th metastasis( 1-2 mm size) in mice; type: functional; method in brief: as §3
Mus musculus [26] = organism: Mus musculus; assay: compound was tested against autopsying on day 50th metastasis( 1-2 mm size.) in mice.; type: functional; method in brief: as §3
Mus musculus [27] = organism: Mus musculus; assay: compound was tested against autopsying on day 50th metastasis( <1 mm size.) in mice.; type: functional; method in brief: as §3
Mus musculus [28] = organism: Mus musculus; assay: Average lung weight per mouse.; type: functional; method in brief: as §6
Mus musculus [29] = organism: Mus musculus; assay: as §5; type: functional; remark: listed apart in the source

| Compound | ILS (Mus musculus [2]) [%] | Body weight (Mus musculus [5]) [g] | Lung weight (Mus musculus [7]) [mg] | MST (Mus musculus [8]) [days] | N/T (Mus musculus [9]) | Average No. of metastasis (Mus musculus [10]) [count] | Average No. of metastasis (Mus musculus [11]) [count] | M/T (Mus musculus [12]) | MST (Mus musculus [14]) [days] | Mice (Mus musculus [16]) | Average No. of metastasis (Mus musculus [17]) [count] | Average No. of metastasis (Mus musculus [18]) | Lung weight (Mus musculus [19]) | Average No. of metastasis (Mus musculus [22]) [count] | also measured |
| --- | --- | --- | --- | --- | --- | --- | --- | --- | --- | --- | --- | --- | --- | --- | --- |
| O=C1CN2CCN3CC(=O)NC(=O)[C@H]3C2C(=O)N1 (stereo partly drawn) | 34 | 17.8 | 813 | 45 | – | – | – | – | – | – | – | – | – | – | N/T (Mus musculus [1]): 3; Average No. of metastasis (Mus musculus [3]): 1%; M/T (Mus musculus [4]): 5; Average No. of metastasis (Mus musculus [6]): 14% |
| O=C1CN2CCN3CC(=O)N(CN4CCOCC4)C(=O)[C@@H]3C2C(=O)N1CN1CCOCC1 (stereo partly drawn) | >49 | 19.4 | 564 | >50 | 5 | 0 | 9 | 4 | – | – | – | – | – | – | – |
| O=C1CN2CCN3CC(=O)NC(=O)[C@@H]3C2C(=O)N1 (stereo partly drawn) | 16 | 17.7 | 749 | 39 | 2 | 2 | 13 | – | – | – | – | – | – | – | M/T (Mus musculus [13]): 7 |
| O=C1CN2CCN3CC(=O)N(CN4CCOCC4)C(=O)[C@H]3C2C(=O)N1CN1CCOCC1 (stereo in doubt; 3) | – | – | – | – | 5 | – | – | – | 38.5 | 30% and 20% | 0.2 | 15 and 13.8 | 754 mg and 752 mg | – | MST (Mus musculus [15]): 35 days; N/T (Mus musculus [20]): 5 |
| O=C1CN2CCN3CC(=O)N(CN4CCOCC4)C(=O)[C@H]3C2C(=O)N1CN1CCOCC1 (stereo in doubt; form 1) | – | 19.9 | 369 | – | 7 | – | – | 1 | 39 | – | – | – | – | 3 | Average No. of metastasis (Mus musculus [21]): 0 count |
| O=C1CN2CCN3CC(=O)N(CN4CCOCC4)C(=O)[C@H]3C2C(=O)N1CN1CCOCC1 (stereo in doubt; form 2) | – | – | – | – | – | – | 8.3 | – | 39 | 40% | 1 | 12.8 and 7.7 | 641 mg | 4.8 | N/T (Mus musculus [23]): 4; N/T (Mus musculus [24]): 6; Average No. of metastasis (Mus musculus [25]): 3.5 count; Average No. of metastasis (Mus musculus [26]): 2.6 count; Average No. of metastasis (Mus musculus [27]): 0.3 count; Lung weight (Mus musculus [28]): 538 mg; Mice (Mus musculus [29]): 40% |
